Results reported in ChEMBL document CHEMBL4513216, “Probing the Open Global Health Chemical Diversity Library for Multistage-Active Starting Points for Next-Generation Antimalarials” (ACS Infect Dis, 2020).

Assay: Toxicity liver stage against HepG2, at 10uM
Assay type: cell-based
Design: test concentration 10 uM, cell line HepG2-A16-CD81EGFP
Conditions: human, HepG2-A16-CD81EGFP cells; read-out: INHIBITION
Summary of the method: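 Uninfected HepG2-A16-CD81EGFP cells, 3 × 10^3 per well, 1536-well, plated on prespotted compound at 10 μM final, parasite-free screening media added to match infected plates; puromycin 10 μM positive, DMSO 0.5% negative; run in parallel with 48 h PbLuc assay at 37 °C, 5% CO2; viability by CellTiter-Glo luminescence, normalized to controls.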

SMILES | cytotoxicity at 10 µM
Cc1nnc(N(CCC#N)CCC#N)s1 | -0.402%
CCC(C)(C)n1nnnc1C(c1cccs1)N1CCCCC1 (configuration not stated) | 2.09%
COc1ccccc1CNc1c(O)c(=O)c1=O | 4.65%
COCC(O)CN1CCC(=O)N(CC2CC2)Cc2ccccc21 (configuration not stated) | 2.76%
Cc1sc(-n2cnnn2)c(C(=O)NC(C)C)c1C | 2.83%
O=C(c1cc(=O)c(OCc2ccccc2F)co1)N1CCSCC1 | -3.82%
O=C(c1cc(=O)c(OCc2ccccc2)co1)N1CCSCC1 | -0.295%
COc1ccc(CC(=O)Nc2ccc3ncn(C(C)C)c(=O)c3c2)cc1 | 3.97%
CC(=O)Nc1cccc2c1ccn2CC(=O)Nc1nc[nH]n1 | -0.79%
COc1cccc(NC(=O)Nc2ccc3c(c2)CC(=O)N3)c1 | -2.35%
O=C(C1CCSCC1)N1CC[C@H]2OCC[C@@]2(COCC2CC2)C1 | -1.16%
Cn1nc(C(=O)N2CCCC2)c2c1CN(CC1CCOCC1)C2 | -2.51%
CNC(=O)[C@@H]1C[C@H]2CN(C(=O)c3ccccn3)C[C@H]2N1C(C)C | 7.45%
O=C(Cc1ccccn1)N1CCC2(CC1)CN(c1ccccn1)CCO2 | 8.85%
CN(C)C(=O)N1CCN(C(=O)c2ccc(Cl)cc2)CC2(CNC(=O)C2)C1 (configuration not stated) | 10.5%
O=C1CCSCC(C(=O)N2CCOCC2)N1 (configuration not stated) | -11.3%
COC(=O)c1sccc1S(=O)(=O)N1CCC(Oc2cccnn2)CC1 | -4.82%
O=S(=O)(NC1=NCN(CCc2cccs2)CN1)c1ccccc1 | -3.32%
COCCN1C(=O)CCC12CCN(C(=O)CC1CC1)CC2 | 3.73%
CC(C(=O)N1CCN(C)CC1)n1cc(Br)cn1 (configuration not stated) | 3.6%
c1cnc(-c2nn3c(CN4CCCCCC4)nnc3s2)cn1 | 10.8%
CNC(=O)[C@@H]1CN(C(=O)COC)C[C@H]1c1ccnc(N2CCCC2)n1 | 2.75%
Cc1cc(Nc2cnccn2)cc(C2CCCN2)n1 (configuration not stated) | 2.54%

SMILES | cytotoxicity at 10 µM
Cc1cnc(CC2COCCN(C(=O)c3cncs3)C2)cn1 (configuration not stated) | 3.65%
CCC(=O)N1CCCC(c2cc(Nc3ncccn3)nc(C)n2)C1 (configuration not stated) | -3.48%
CC(C)(C)c1nnc2n1C(C(=O)N1CCCC1)CC2 (configuration not stated) | 1.61%
c1ccc(-c2nc(CCNCc3ccncc3)co2)cc1 | 6.07%
O=C(COc1ccc(Cl)cc1)NCc1nncn1C1CC1 | 7.67%
CCc1cc(CNC(=O)c2cc(NC(=O)C(C)C)ccc2Cl)[nH]n1 | 9.36%
Cc1noc(CCNC(=O)c2ccc(N(C)C)c(F)c2)n1 | 6.05%
Cc1ccc(C(=O)N2CCC3(CCCCC3)C2)c(=O)[nH]1 | -2.47%
CCc1ccc(NC(=O)C(C)Nc2cccc3c2OCCO3)cc1 (configuration not stated) | 0.788%
CCOCC1CCCN(C(=O)NCc2cn3c(C)cccc3n2)C1 (configuration not stated) | 12.8%
CC(C)C(=O)N1CCCC1C(=O)Nc1ccc(F)c(F)c1 (configuration not stated) | -1.57%
CCN(CC)C(=O)CNC(=O)N1CCC(c2ccc(OC)cc2)C1 (configuration not stated) | -5.51%
NC(=O)COc1ccc(CNC(=O)CN2CCc3ccccc32)cc1 | -4.07%
CCc1ccc(CNCC2CCN(CCO)CC2)cc1 | -6.73%
CNc1cc(N2CCCC2CNCc2cccnc2C)ncn1 (configuration not stated) | 0.759%
CCN(C(C)c1cccc(O)c1)S(=O)(=O)c1cccnc1 (configuration not stated) | 10.8%
CCC(=O)N(CCC(=O)O)Cc1ccc(F)c(F)c1 | -1.99%
COCc1noc(-c2nn(-c3ccccc3F)c3c2CCC3)n1 | -2.68%
Cc1cc(F)ccc1N1CCCC(NC2CCOCC2)C1=O (configuration not stated) | -11.3%
Cc1nn(C)c(C)c1Cc1nc(N(C)C)no1 | 7.06%
CC(C)(C)n1nc(C(=O)NCC2(C(N)=O)CCOCC2)cc1C1CC1 | -15.9%
N#CC(NC(=O)CC1CCSCC1)c1cnn(-c2ccccc2)c1 (configuration not stated) | 6.1%
COc1c(C)cnc(CN2CCCC2c2noc(C3CC3)n2)c1C (configuration not stated) | -0.0422%

SMILES | cytotoxicity at 10 µM
Cc1nnc(CN2CCCC2c2ccc(Cl)c(Cl)c2)o1 (configuration not stated) | -1.7%
CN(CC1CN(CCn2cc(C#N)cn2)CCO1)c1cccnn1 (configuration not stated) | 1.85%
Cc1cnn(C2CCCN(C(=O)Cn3ccc(=O)n(C)c3=O)C2)c1 (configuration not stated) | 1.99%
Cc1noc(C)c1CN1CCCC(CN(C(=O)OC(C)(C)C)C(C)C)C1 (configuration not stated) | 2.42%
COCc1cccc(NC(C)C(=O)N(C)Cc2cccc(F)c2)c1 (configuration not stated) | 12.2%
COCC(=O)N1CCN(C(=O)c2scnc2C)CC1 | -9.75%
Cc1cc(NC(=O)CN2CCCC2c2noc(C3CC3)n2)no1 (configuration not stated) | -13%
O=C(c1ccsc1)N1CCN2C[C@H](OCc3cccnc3)C[C@H]2C1 | 0.59%
CN(Cc1cn[nH]c1-c1ccc(F)cc1)C(=O)CCC1CC1 | 9.12%
O=C(CN1CCOc2ccccc2C1)NCc1cc2n(n1)CCNC2 | 1.03%
Cc1cnccc1CNCc1ccc(OC23CCCN(CC2)C3)cc1 (configuration not stated) | -12.3%
Cc1cc(C)n(C2CCN(c3ncnc4sc5c(c34)CCNC5)C2)n1 (configuration not stated) | 17.3%
COc1cc(OC)nc(N2CCCC(c3nccn3CCN(C)C)C2)n1 (configuration not stated) | 5.12%
COCCC(=O)N(Cc1cccnc1)CC1CCN(C2CCCC2)CC1 | -5%
CC(C)=CCCC1(C)CCC(=O)N(CCc2nc(N)cc(O)n2)C1 (configuration not stated) | 0.361%
O=C1NC[C@@]2(C(=O)O)CN(Cc3ccc(Oc4ccccc4)cc3)C[C@@H]12 | -8.39%
CC(C)c1noc(CN(C)C(=O)c2ccccc2-c2nc[nH]n2)n1 | 10.4%
CCOCc1nc2c(c(NCCNC(C)=O)n1)CCN(C(C)=O)CC2 | 9.93%
c1ccc(CCc2n[nH]c(C3CCOC3)n2)cc1 (configuration not stated) | 2.78%
CC(=O)Nc1ncc(S(=O)(=O)N2CCOCC2)s1 | 4.81%
CN1CCC(Oc2ccc(NC(=O)c3ccccc3)cc2)CC1 | -5.13%
CC(=O)N1CCCC1c1ccc(C(=O)N2CCOCC2)s1 (configuration not stated) | 6.92%
CCOCCn1nc(C)cc1C(=O)N1CCN(C(C)C)C(CC)C1 (configuration not stated) | -14.2%

SMILES | cytotoxicity at 10 µM
CCC(NC(=O)C1CCN(S(=O)(=O)N(C)C)CC1)c1ccc(C)c(C)c1 (configuration not stated) | -1.02%
CC(O)CN1CCC(CN(C)Cc2cccc(C(=O)N(C)C)c2)CC1 (configuration not stated) | -5.74%
CCCC(=O)N1CCC(C(=O)NCCNc2ncccn2)CC1 | -20%
COc1cccc2cc(CNCc3ccc(N4CCCC4)nc3)oc12 | -5.42%
Cc1cc(C)n(C2CCCN(C(=O)CCc3nccs3)C2)n1 (configuration not stated) | -28.1%
COc1ccc(C2CCCN2C(=O)NCCn2ccnc2)cc1 (configuration not stated) | -9.13%
O=C(Nc1nccs1)NC1CCN(CC2CCCC2)CC1 | -8.07%
NC(=O)c1cnn2c1NCC(CNCCc1cccs1)C2 (configuration not stated) | -9.63%
c1coc(-c2nc(CNCCn3cccn3)cs2)c1 | -13.8%
CCOc1ccccc1OC1CCN(C(=O)c2cnsn2)CC1 | 0.32%
CCn1cc(NC(=O)NCC(C)N(C)C)cn1 (configuration not stated) | -18.8%
COc1ccccc1CC(=O)N1CCCC(n2nc(C)nc2C)C1 (configuration not stated) | -4.47%
Cc1nc(C)n(CC2CCCCN2CCOc2cccc(C#N)c2)n1 (configuration not stated) | -10%
CCc1nc(C2CCCN(C(=O)c3cc(C(C)C)[nH]n3)C2)no1 (configuration not stated) | -1.24%
Cc1nc(CNC(=O)N(CCCO)C2CCc3ccccc32)oc1C (configuration not stated) | -13.5%
Cc1nc(C2CCCN2Cc2nccn2CC(F)(F)F)no1 (configuration not stated) | -16.5%
Cc1ccc(C(=O)N(C)Cc2cc(C)on2)cn1 | -3.05%
Cc1cc(NC(=O)CN(CC2CCOC2)C2CC2)no1 (configuration not stated) | 1.65%
Cc1nc(C2CCCN(C(=O)COCc3ccccc3)C2)no1 (configuration not stated) | -2%
Cc1ccc(NS(=O)(=O)c2cc3c(c(C(=O)O)c2)OCCO3)cc1F | -5.77%
CCc1cccc(N2CCC(NC(=O)C3CCOCC3)CC2)c1 | -8.93%
CCc1nccn1C1CCCN(C(=O)c2cncnc2C)C1 (configuration not stated) | -11.8%
O=C(CCCOCc1ccccc1)N1CCCC(n2cncn2)C1 (configuration not stated) | -17.5%

SMILES | cytotoxicity at 10 µM
O=C(CCc1ccc(F)c(F)c1)N1CCCCC1Cn1cccn1 (configuration not stated) | -8.01%
CCn1cnnc1CNC(=O)N1CCN(C(C)C)CC1 | -18.1%
CC(C)c1nnc2n1CCN(C(=O)c1ccc(S(C)(=O)=O)cc1)C2 | -0.252%
CC(NC(=O)NCCCn1cncn1)c1ccc2c(c1)OCCO2 (configuration not stated) | -6.85%
CCc1nnc2n1CCN(Cc1nc(-c3ccoc3)no1)C2 | -4.1%
CSCCCN1CCCC1c1noc(C)n1 (configuration not stated) | -7.59%
Fc1cnc(N2CC[C@@H](N3CCOCC3)[C@@H]2Cc2ccncc2)nc1 | 0.81%
COCC1c2c(cnn2C)CCN1Cc1ccc(F)cc1 (configuration not stated) | -10.6%
CO[C@H]1CN(CC2CCOCC2)[C@@H]2CCCO[C@H]12 | -100%
CN(C)Cc1cnc2n1CCN(C(=O)NCc1ccccc1)CC2 | -6.41%
CO[C@@H]1CC[C@H]2[C@H]1OCCN2CC1CCOCC1 | -20.3%
Cc1nc(-c2cc(C(=O)N3CCCN(C)CC3)c3ccccn23)cn1C | 5.59%
COCC(=O)N1CCN(CCn2cccn2)c2nc(C)ccc2C1 | 10.5%
COc1cccc(CN2CCC3(CCN(C(=O)C4CC=CC4)CC3)C2)c1 | -0.602%
CN(C)CC(=O)N1CCC2(CCc3ccc(-c4ccncc4)cc32)CC1 | 6.34%
O=C(NC1CC1)[C@H]1C[C@H]2OCC[C@H]2N(CC2CC2)C1 | 2.76%
N#Cc1cccc(N2CC3(CCN(C(=O)c4ccncc4)C3)CC2=O)c1 (configuration not stated) | -1.75%
CCN1C[C@@H]2[C@@H](OC)CCN(S(=O)(=O)c3ccccc3F)[C@@H]2C1 | -0.902%
c1cnc(N2CCO[C@H]3[C@H](OCC4CC4)CC[C@@H]32)nc1 | 5.88%
CCn1cc(CN2C[C@@H]3CC[C@H]2CN(C(=O)c2cnccn2)C3)cn1 | -8.39%
